Laboratory results published in PubChem BioAssay.
Records with an inconclusive call do not appear.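 Rule for the calls, unless noted: active = cell viability at or below a set limit in both duplicate runs, the limit being the all-compound median minus 4 SD (cut at about 23% in these data, passing the limit was not always enough); inconclusive = no clear call, values can overlap the other calls; inactive = the rest.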

How the values were obtained:
[1] = OD615 S. cerevisiae growth inhibition, permissive medium, pilot counter-assay, permissive growth control for S. cerevisiae lifespan shortening project (AID 705;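 active = growth inhibition above 25% in both replicates, a cutoff set 3 SD above the mean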); details: OD615, 24 h, at 10 µM, hits give high values
How it was run: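 System: Engineered DeaD yeast | Buffer or medium: SC raffinose/galactose permissive medium | Doses: 10 µM single dose, 0.25% DMSO | Times: 24 h exposure, 30 °C | Measured by: OD615 turbidity read | Read-out: Yeast growth inhibition indicated by reduced 24 h OD615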

[2] = Restrictive medium S. cerevisiae growth inhibition, OD615, pilot screen of yeast lifespan reduction project, restrictive growth control (AID 706;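 active = growth inhibition above a set limit, 3 SD over mean compound inhibition, in both replicates, cut at about 43% in these data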;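 note: modified DeaD lifespan yeast strain shifted to restrictive glucose medium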); details: OD615, 48 h, at 10 µM, hits give high values
How it was run: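 Assay system: engineered S. cerevisiae DeaD strain; Buffer or medium: CSMM-D glucose medium; Dosing: 10 µM compound, 0.25% DMSO; Times: cell pre-growth 4 h, compound exposure 48 h, 30 °C; Detection: absorbance (optical density) measured at 615 nm.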

[3] = viability gain of MRP-1-high H69AR cells under doxorubicin, pilot screen, MRP-1 activator project, CellTiter-Glo, duplicate (AID 807;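 active = viability increase at or above a cutoff of the median across tested compounds plus 3 SD, cut at about 8.5% in these data, passing the limit was not always enough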;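 note: compound pretreatment 18-22 h then 72 h combined with doxorubicin; 0% = doxorubicin alone and 100% = vehicle without doxorubicin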); details: H69AR viability with doxorubicin, CellTiter-Glo luminescence; at 10 µM; hits give high values
[4] = growth suppression of beta-catenin knockout HCT116, pilot screen, human colon tumor cells (AID 823); details: CellTiter-Glo, 60 h, at 10 µM, hits give low values;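 note: 0% = wells killed by 20 µM Hyamine and 100% = untreated DMSO cell wells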
[5] = growth suppression of PTEN-deleted HCT116, pilot screen, cell-based, HCT116 clonal line, CellTiter-Glo (AID 824;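 active = viability at or below 27.92% in each of two runs, the all-compound median minus 4 SD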;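 note: 0% = 20 µM Hyamine control and 100% = vehicle cell control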); details: 60 h, at 10 µM, hits give low values
[6] = inhibitors of the yeast RAM network, pilot screen, dse1pr::URA3 reporter, 5-FOA selection (AID 869;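 active = inhibition over a set limit, the all-compound mean plus 3 SD, in both replicate runs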;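 note: 0% = DMSO wells with no growth and 100% = 10 µM 1-NA-PP1 with full growth; RAM network block rescues cells from 5-FOA so hits raise OD615 growth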); details: S. cerevisiae dse1pr::URA3 5-FOA growth, OD615, 2 d; at 10 µM; hits give high values; strain carries analog-sensitive mutant Cbk1 kinase
[7] = RAM signaling pathway blockade in yeast – S. cerevisiae, Pdr1DBD-CYC8 efflux-inhibited sensitized strain, primary screen (AID 1298;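 active = RAM network inhibition above 8.4% in each of two replicates, 3 SD over the compound average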;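 note: 0% = DMSO untreated cells without growth and 100% = 10 µM 1-NA-PP1 full growth; higher means more yeast growth rescued from 5-FOA killing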); details: S. cerevisiae cbk1-as DSE1-URA3 strain, 5-FOA growth OD615, 2 d; at 50 µM; hits give high values

COc1ccccc1NC(=O)c1ccc(S(=O)(=O)N(C)C)cc1
inactive: growth inhibition [1] 0.34% | growth inhibition [2] 6.62% | viability increase [3] -0.55% | viability [4] 108% | viability [5] 105% | inhibition [6] 2.33% | RAM network inhibition [7] -1.21%

CCOc1ccccc1NC(=O)CN1C(=O)COc2ccc(Cl)cc21
inactive: growth inhibition [1] -16.8% | growth inhibition [2] -11.8% | viability increase [3] -1.27% | viability [4] 91.7% | viability [5] 84.2% | inhibition [6] 4.02% | RAM network inhibition [7] 5.69%

CC1CCc2nn(CC(=O)NC3CCCC(C)C3C)cc2C1 (stereo not given)
inactive: growth inhibition [1] -6.6% | growth inhibition [2] -6.19% | viability increase [3] 1.67% | viability [4] 97.5% | viability [5] 85.3% | inhibition [6] -0.3% | RAM network inhibition [7] 1.94%

Cn1c(C(=O)N2CCN(Cc3ccccc3)CC2)cc2c(=O)n(C)c3ccccc3c21
inactive: growth inhibition [1] 7.94% | growth inhibition [2] 3.57% | viability increase [3] -4.21% | viability [4] 74.8% | viability [5] 74.8% | inhibition [6] 0.905% | RAM network inhibition [7] 1.37%

COc1ccc(N2CCN(C(=O)c3sc4nc(-c5ccc(F)cc5)cn4c3C)CC2)cc1
inactive: growth inhibition [1] -10.6% | growth inhibition [2] -19.7% | viability increase [3] -4.7% | viability [4] 102% | viability [5] 95.6% | inhibition [6] 2.24% | RAM network inhibition [7] 3.45%

CC1=C(C#N)C(c2cccnc2)C2=C(CC(C)(C)CC2=O)N1 (stereo not given)
inactive: growth inhibition [1] 1.49% | growth inhibition [2] -0.735% | viability increase [3] -2.91% | viability [4] 94.2% | viability [5] 99.6% | inhibition [6] 1.09% | RAM network inhibition [7] 3.92%

CCc1ccc(C2CC(c3ccc(Cl)cc3)n3nc(N)nc3N2)cc1 (stereo not given)
inactive: growth inhibition [1] 3.64% | growth inhibition [2] 17.7% | viability increase [3] 1.85% | viability [4] 101% | viability [5] 90.4% | inhibition [6] 1.53% | RAM network inhibition [7] 2.02%

Cc1nc2ccc(S(=O)(=O)NC(C(=O)NC3CCCC3)C(C)C)cc2s1 (stereo not given)
inactive: growth inhibition [1] -5.81% | growth inhibition [2] -1.42% | viability increase [3] -0.4% | viability [4] 102% | viability [5] 101% | inhibition [6] 1.04% | RAM network inhibition [7] 1.87%

C=C(C)c1cccc(C(C)(C)NC(=O)N2CCN(c3ccccn3)CC2)c1
inactive: growth inhibition [1] -11.1% | growth inhibition [2] 0.485% | viability increase [3] -0.48% | viability [4] 75.8% | viability [5] 89.6% | inhibition [6] 1.06% | RAM network inhibition [7] 1.43%

COc1cc(CN2CCN(c3cccc(C)c3C)CC2)cc(Br)c1O
inactive: growth inhibition [1] -4.04% | growth inhibition [2] 0.7% | viability increase [3] -2.57% | viability [4] 80.7% | viability [5] 86.6% | inhibition [6] -0.235% | RAM network inhibition [7] 1.51%

CC1CCCCN1CCNC(=O)c1cc2c(-c3ccccc3F)nn(C)c2s1 (stereo not given)
inactive: growth inhibition [1] -3.09% | growth inhibition [2] 0.025% | viability increase [3] -6.73% | viability [4] 48% | viability [5] 59.6% | inhibition [6] 0.095% | RAM network inhibition [7] 5.89%

CCOC(=O)C(C(=O)OCC)=C1OC(=O)c2ccccc21
inactive: growth inhibition [1] -11.1% | growth inhibition [2] -7.16% | viability increase [3] 0.39% | viability [4] 98.6% | viability [5] 96.4% | inhibition [6] 2.19% | RAM network inhibition [7] 2.35%

Cc1cc(C)n(-c2ncc(-c3ccccc3)nn2)n1
inactive: growth inhibition [1] -2.83% | growth inhibition [2] 29.2% | viability increase [3] -0.89% | viability [4] 105% | viability [5] 105% | inhibition [6] 0.43% | RAM network inhibition [7] 2.61%

Clc1ccc(C2CC(c3cccs3)n3ncnc3N2)cc1Cl (stereo not given)
inactive: growth inhibition [1] -2.88% | growth inhibition [2] 29.1% | viability increase [3] -5.77% | viability [4] 80.2% | viability [5] 72.9% | inhibition [6] 0.94% | RAM network inhibition [7] -1.53%

CCCC(=O)N1CCN(C2=NS(=O)(=O)c3ccccc32)CC1
inactive: growth inhibition [1] -0.28% | growth inhibition [2] 12.9% | viability increase [3] -0.68% | viability [4] 103% | viability [5] 98.5% | inhibition [6] -0.175% | RAM network inhibition [7] 3.82%
